The source of these data is ChEMBL document CHEMBL1132700, “Design, synthesis, structure-activity relationships, and biological characterization of novel arylalkoxyphenylalkylamine sigma ligands as potential antipsychotic drugs” (J Med Chem, 1999).

One test addresses D(2) dopamine receptor (Rattus norvegicus, UniProt P61169). As to the kind of experiment: Inhibitory concentration against radioligand [3H](-)-sulpiride binding to Dopamine receptor D2 in rat. A digest of the protocol:
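Striatal membranes from male Wistar rats (200–250 g), homogenized in 50 mM Tris/HCl pH 7.7, washed by repeated 50000g spins. Filtration on PEI-soaked glass-fiber filters, then scintillation counting. IC50 by nonlinear curve fitting, duplicate determinations.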

Test [1] deals with Sigma non-opioid intracellular receptor 1 (Rattus norvegicus, UniProt Q9R0C9). The experiment in a line: Inhibitory concentration against radioligand [3H]3-PPP binding to Sigma opioid receptor type 1 in rat brain membrane. It is filed as cell membranes. Summed up: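 Rat whole-brain membranes from male Wistar rats (200–250 g), homogenized in 50 mM Tris/HCl pH 7.7, washed by repeated 50000g spins. Incubated with 2 nM [3H]-(+)-3-PPP and at least five concentrations of unlabeled drug. Filtered on polyethylenimine-soaked glass-fiber filters and counted by scintillation. IC50 from nonlinear curve fitting of competition data, duplicate determinations.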

Test [2] concerns the target Glutamate receptor ionotropic, NMDA 1 (Rattus norvegicus, UniProt P35439). As to the kind of experiment: Inhibitory concentration against radioligand [3H]PCP binding to PCP site of N-methyl-D-aspartate glutamate receptor in rat. A digest of the protocol:
(§1)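 Male Wistar rat brain membranes in 50 mM Tris/HCl pH 7.7. Radioligands: PCP site 5 nM [3H]-PCP; D1 1 nM [3H]-SCH23390; 5-HT1A 0.2 nM [3H]-8-OH-DPAT; 5-HT2 5 nM [3H]-ketanserin; α1 0.2 nM [3H]-prazosin. Competition with at least five drug concentrations, filtration on PEI-soaked glass-fiber filters, scintillation counting, IC50 by nonlinear curve fit.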

Test [3] is filed under the species Mus musculus. The experiment in a line: Effective dose against (+)-SKF-10047-induced stereotyped behavior in mice was determined. It is filed as functional. A digest of the protocol:
(§2)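 Male ICR mice (25–30 g, 10 per group) acclimatized at least 1 h. Test drug given orally 30 min before (+)-SKF10,047 30 mg/kg ip. Stereotypy scored on a 0–5 scale from 10 min post-injection, every 5 min for 40 min. Vehicle plus three doses were tested. Total score expressed as percent of control, and ED25 derived.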

In another test the target is D(1A) dopamine receptor (Rattus norvegicus, UniProt P18901). As to the kind of experiment: Inhibitory concentration against radioligand [3H]SCH-23390 binding to Dopamine receptor D1 in rat. A digest of the protocol:
as §1

For test [4], the target named is T1, 5-hydroxytryptamine receptor 1A (Rattus norvegicus, UniProt P19327).
T1 sequence (P19327 whole entry): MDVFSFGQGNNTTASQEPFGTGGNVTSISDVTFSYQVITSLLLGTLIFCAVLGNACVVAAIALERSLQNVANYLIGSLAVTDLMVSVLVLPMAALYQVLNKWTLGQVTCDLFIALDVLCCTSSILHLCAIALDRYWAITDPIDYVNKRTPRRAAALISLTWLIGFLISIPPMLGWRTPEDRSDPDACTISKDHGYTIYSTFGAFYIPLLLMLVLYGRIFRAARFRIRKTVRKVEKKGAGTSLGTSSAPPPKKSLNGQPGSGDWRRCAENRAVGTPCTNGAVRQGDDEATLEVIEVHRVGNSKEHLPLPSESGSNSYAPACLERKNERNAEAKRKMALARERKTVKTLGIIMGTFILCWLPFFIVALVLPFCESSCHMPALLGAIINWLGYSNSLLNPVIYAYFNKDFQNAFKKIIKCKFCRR
The experiment in a line: Inhibitory concentration against radioligand [3H]hydroxy-2-(di-n-propylamino)-tetralin binding to 5-hydroxytryptamine 1A receptor in rat. Summed up: as §1

Test [5] concerns the target T2, Adrenergic receptor alpha-1 (Rattus norvegicus, UniProt P15823+P23944+P43140).
T2 sequence (P15823 whole entry): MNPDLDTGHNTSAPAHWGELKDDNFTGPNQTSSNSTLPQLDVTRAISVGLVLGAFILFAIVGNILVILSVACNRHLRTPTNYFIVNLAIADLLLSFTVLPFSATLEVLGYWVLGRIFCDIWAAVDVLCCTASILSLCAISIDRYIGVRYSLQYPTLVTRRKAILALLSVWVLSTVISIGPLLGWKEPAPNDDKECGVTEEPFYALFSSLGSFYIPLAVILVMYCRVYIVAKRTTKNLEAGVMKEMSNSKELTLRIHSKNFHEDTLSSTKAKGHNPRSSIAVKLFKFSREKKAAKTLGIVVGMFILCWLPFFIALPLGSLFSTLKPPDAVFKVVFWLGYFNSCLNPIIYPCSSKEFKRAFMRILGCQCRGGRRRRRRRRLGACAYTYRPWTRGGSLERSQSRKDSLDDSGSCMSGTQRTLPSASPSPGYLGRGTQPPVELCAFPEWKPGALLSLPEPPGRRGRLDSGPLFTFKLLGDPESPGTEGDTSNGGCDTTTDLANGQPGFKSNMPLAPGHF
T2 sequence (P23944 whole entry): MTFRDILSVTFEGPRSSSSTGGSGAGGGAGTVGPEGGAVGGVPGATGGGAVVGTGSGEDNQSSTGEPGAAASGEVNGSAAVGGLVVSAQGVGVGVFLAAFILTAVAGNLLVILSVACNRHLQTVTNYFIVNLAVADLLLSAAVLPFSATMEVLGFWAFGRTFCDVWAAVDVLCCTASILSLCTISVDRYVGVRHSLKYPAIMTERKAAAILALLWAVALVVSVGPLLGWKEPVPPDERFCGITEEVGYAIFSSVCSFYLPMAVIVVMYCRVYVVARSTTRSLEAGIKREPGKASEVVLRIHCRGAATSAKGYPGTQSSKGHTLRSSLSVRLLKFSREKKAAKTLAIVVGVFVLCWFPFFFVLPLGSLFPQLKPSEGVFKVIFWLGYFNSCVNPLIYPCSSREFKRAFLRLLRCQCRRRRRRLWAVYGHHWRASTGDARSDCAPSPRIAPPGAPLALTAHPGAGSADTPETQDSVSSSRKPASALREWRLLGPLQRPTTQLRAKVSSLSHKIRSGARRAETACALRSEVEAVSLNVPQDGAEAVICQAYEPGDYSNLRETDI
T2 sequence (P43140 whole entry): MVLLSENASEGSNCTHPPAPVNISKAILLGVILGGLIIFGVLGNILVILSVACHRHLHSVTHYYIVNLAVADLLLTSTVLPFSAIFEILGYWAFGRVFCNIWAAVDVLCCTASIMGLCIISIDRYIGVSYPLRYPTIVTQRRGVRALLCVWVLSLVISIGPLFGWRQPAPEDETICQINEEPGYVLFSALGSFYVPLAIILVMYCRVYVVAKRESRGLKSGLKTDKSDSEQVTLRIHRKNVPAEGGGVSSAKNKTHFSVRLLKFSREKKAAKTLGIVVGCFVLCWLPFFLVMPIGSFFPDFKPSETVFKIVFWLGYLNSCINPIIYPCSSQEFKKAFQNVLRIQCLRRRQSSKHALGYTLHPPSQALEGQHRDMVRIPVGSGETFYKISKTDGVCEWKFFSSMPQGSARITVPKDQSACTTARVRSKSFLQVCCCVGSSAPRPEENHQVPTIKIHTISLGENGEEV
As to the kind of experiment: Inhibitory concentration against radioligand [3H]prazosin binding to Alpha-1 adrenergic receptor in rat. Summed up: as §1

The target in test [6] is Serotonin 2 (5-HT2) receptor (Rattus norvegicus, UniProt P30994+P08909+P14842). As to the kind of experiment: Inhibitory concentration against radioligand [3H]ketanserin binding to 5-hydroxytryptamine 2 receptor in rat. Summed up: as §1
The test system of test [7] is Mus musculus. As to the kind of experiment: Effect at an intraperitoneal dose of 30 mg/Kg against (+)-SKF-10047-induced stereotyped behavior in mice was determined. It is filed as functional. A digest of the protocol: as §2
In test [8] the test system is Mus musculus. As to the kind of experiment: Effect at an intraperitoneal dose of 10 mg/kg against methamphetamine-induced hyperlocomotion in mice. It is filed as functional.

D(2) dopamine receptor, sequence (P61169 whole entry): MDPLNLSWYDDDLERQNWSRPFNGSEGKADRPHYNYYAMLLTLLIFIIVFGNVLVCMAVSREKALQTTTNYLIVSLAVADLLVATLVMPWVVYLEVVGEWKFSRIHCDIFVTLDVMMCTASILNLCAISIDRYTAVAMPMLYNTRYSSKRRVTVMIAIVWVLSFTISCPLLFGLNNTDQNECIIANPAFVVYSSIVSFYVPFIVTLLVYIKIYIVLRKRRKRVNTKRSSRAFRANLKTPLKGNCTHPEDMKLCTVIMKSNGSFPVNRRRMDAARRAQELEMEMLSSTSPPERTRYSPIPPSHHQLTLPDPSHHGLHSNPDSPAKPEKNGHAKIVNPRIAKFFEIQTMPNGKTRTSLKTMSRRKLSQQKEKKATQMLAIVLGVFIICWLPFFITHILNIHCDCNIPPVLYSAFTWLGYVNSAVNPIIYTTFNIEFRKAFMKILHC
Sigma non-opioid intracellular receptor 1, sequence (Q9R0C9 whole entry): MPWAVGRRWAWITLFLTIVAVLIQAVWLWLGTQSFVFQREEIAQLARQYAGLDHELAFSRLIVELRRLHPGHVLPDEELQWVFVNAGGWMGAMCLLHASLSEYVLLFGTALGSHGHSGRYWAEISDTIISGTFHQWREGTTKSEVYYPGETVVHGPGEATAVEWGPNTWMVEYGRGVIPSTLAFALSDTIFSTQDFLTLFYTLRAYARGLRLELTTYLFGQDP
D(1A) dopamine receptor, sequence (P18901 whole entry): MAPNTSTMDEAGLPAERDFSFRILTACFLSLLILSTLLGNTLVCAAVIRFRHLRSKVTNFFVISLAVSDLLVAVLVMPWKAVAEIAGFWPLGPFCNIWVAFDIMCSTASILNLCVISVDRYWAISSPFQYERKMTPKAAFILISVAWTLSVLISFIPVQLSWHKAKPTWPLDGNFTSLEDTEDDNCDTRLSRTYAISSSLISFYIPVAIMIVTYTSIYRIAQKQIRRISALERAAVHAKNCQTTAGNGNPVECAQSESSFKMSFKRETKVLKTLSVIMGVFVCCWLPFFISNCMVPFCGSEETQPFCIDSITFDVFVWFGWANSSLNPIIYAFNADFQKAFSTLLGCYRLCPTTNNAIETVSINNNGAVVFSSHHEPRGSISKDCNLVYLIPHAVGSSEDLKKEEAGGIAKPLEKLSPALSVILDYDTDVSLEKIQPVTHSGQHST

As for `Clc1ccc(OCCc2ccccc2)c(CCN2CCOCC2)c1`, the results for the concentration for half-maximal inhibition (IC50) (at D(2) dopamine receptor; in test [1]) were 163 nM and 308 nM, respectively.

Consider `CCCN(CCC)CCc1cccc(OC)c1OCCCc1ccccc1`, for which the 50% inhibitory concentration (IC50) at D(2) dopamine receptor was greater than 1000 nM; in [1], 1.7 nM.

As to `Clc1ccc(OCCc2ccccc2)c(CCCN2CCN(c3ncccn3)CC2)c1`, the half-inhibitory concentration (IC50) is 115 nM at D(2) dopamine receptor and 169 nM in test [1].

Consider `COc1cccc(CCN2CCN(c3ccccn3)CC2)c1OCCc1ccccc1`, for which the concentration for half-maximal inhibition (IC50) at D(2) dopamine receptor is 137 nM; in [1], greater than 1000 nM.

Regarding `COc1cccc(CCN2CCOCC2)c1OCCc1ccccc1`, the IC50 is greater than 1000 nM on D(2) dopamine receptor and 373 nM in [1].

Regarding `CCCN(CCC)CCc1ccc(OC)c(OCCc2ccc(OC)cc2)c1`, the IC50 on D(2) dopamine receptor is greater than 1000 nM; in [1], 1 nM.

Take `CCCN(CCC)CCc1cc(Cl)ccc1OCCc1ccccc1.O=C(O)C(=O)O`: the half-inhibitory concentration (IC50) in [2] is greater than 1000 nM; at D(1A) dopamine receptor it was greater than 1000 nM; in [4] it was 289 nM; in test [5] it was 90 nM; in test [6], 196 nM. The molecule also yielded an ED25 in the test listed under Mus musculus [3] of 235 mg/kg.

As for `CCCN(CCC)CCc1cccc(OC)c1OCc1ccccc1.O=C(O)C(=O)O`, the half-maximal inhibitory concentration (IC50) on D(2) dopamine receptor was greater than 1000 nM; in [1] it was 26 nM. The Control with Mus musculus [7] was 64%.

As for `CCCN(CCC)CCCc1cccc(OC)c1OCCc1ccccc1`, the IC50 on D(2) dopamine receptor was greater than 1000 nM; in [1] it was 13 nM.

As to `CCCN(CCC)CCc1ccccc1OCCc1ccccc1`, the IC50 amounted to 436 nM on D(2) dopamine receptor and 15 nM in test [1].

As for `Clc1ccc(OCCc2ccccc2)c(CCN2CCN(c3ccccn3)CC2)c1`, the half-inhibitory concentration (IC50) is 51 nM at D(2) dopamine receptor and greater than 1000 nM in test [1].

As to `CCCN(CCC)CCc1ccc(OC)c(OCCc2ccccc2)c1.Cl`, the Control in the test on Mus musculus [8] amounted to 119%. Further, the concentration for half-maximal inhibition (IC50) was greater than 1000 nM in test [2]; greater than 1000 nM at D(1A) dopamine receptor; 6460 nM in test [4]; greater than 1000 nM at D(2) dopamine receptor; 10800 nM in [5]; greater than 1000 nM in [6]. Also, the ED25 in the test filed under Mus musculus [3] was 6.5 mg/kg.

Consider `CCCN(CCC)CCc1ccc(OCCc2ccccc2)c(O)c1`, for which the 50% inhibitory concentration (IC50) on D(2) dopamine receptor was greater than 1000 nM; in [1], 25 nM.

`CCCN(CCC)CCc1cccc(OC)c1OCCc1ccccc1.Cl` yielded a Control in the test with Mus musculus [8] of 98%. Also, the IC50 in [2] is greater than 10000 nM; at D(1A) dopamine receptor it was greater than 1000 nM; in test [4], 3580 nM; on D(2) dopamine receptor, greater than 1000 nM; in test [5], 11700 nM; in test [6], 8800 nM. This molecule also showed an ED25 in the test filed under Mus musculus [3] of 79 mg/kg.

Take `CCCN(CCc1ccc(OC)c(OCCc2ccccc2)c1)CCC(C)C`: the 50% inhibitory concentration (IC50) amounted to 680 nM at D(2) dopamine receptor and 2.9 nM in test [1].

For the molecule `CCCCCCN(CCC)CCc1ccc(OC)c(OCCc2ccccc2)c1`, the IC50 was 619 nM at D(2) dopamine receptor and 1.8 nM in [1].

For the molecule `COc1ccccc1N1CCN(CCc2cc(Cl)ccc2OCCc2ccccc2)CC1`, the figures for the IC50 (at D(2) dopamine receptor; in test [1]) were 88 nM and 640 nM, respectively.

In turn, `CCCN(CCC)CCCc1ccc(OC)c(OCCc2ccccc2)c1.Cl` gave a Control in the test with Mus musculus [8] of 99%. The IC50 is greater than 1000 nM in test [2]; greater than 1000 nM on D(1A) dopamine receptor; 373 nM in test [4]; 1 nM in test [1]; 14100 nM in test [5]; greater than 1000 nM in test [6]. For the same molecule, the ED25 in the test listed under Mus musculus [3] came out at 44 mg/kg.

Take `COc1ccc(CCN2CCN(c3ccccc3OC)CC2)cc1OCCc1ccccc1`: the values for the IC50 (at D(2) dopamine receptor; in test [1]) were 11 nM and 25 nM, respectively.

`CCCN(CCC)CCc1ccc(O)c2c1-c1ccccc1CO2`: the values for the IC50 (at D(2) dopamine receptor; in test [1]) were greater than 1000 nM and 558 nM, respectively.

For `OC(CCCN1CCN(c2ncc(F)cn2)CC1)c1ccc(F)cc1` (stereo unspecified) [BMY-14802], the ED25 in the test filed under Mus musculus [3] is 7.6 mg/kg. On D(2) dopamine receptor, this molecule showed an IC50 greater than 1000 nM.

The molecule `O=C(CCCN1CCC(O)(c2ccc(Cl)cc2)CC1)c1ccc(F)cc1` [HALOPERIDOL] gave a Control with Mus musculus [8] of 7.3%.

Usually IC50 stands for the midpoint of a concentration-inhibition curve. Higher therefore signals lower potency.
